Test results reported in ChEMBL document CHEMBL3792280, “Design and synthesis of novel quinoxaline derivatives as potential candidates for treatment of multidrug-resistant and latent tuberculosis” (Bioorg Med Chem Lett, 2016).
In brackets after ≈: the same amount, converted by molar mass.

How the values were obtained:
Assay type in all cases: functional
[1] = tested on: Mycobacterium tuberculosis; experiment: Antimicrobial activity against isoniazid resistant Mycobacterium tuberculosis SRI 1369 after 7 days; conditions: SRI 1369, 168 h
Procedure, shortened: (§1)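 MIC in µg/mL, retested on susceptible H37Rv (SRI 1345) in the same panel as single-drug-resistant strains: isoniazid-, rifampin- and ofloxacin-resistant. Percent inhibition recorded at the MIC concentration. Ratio taken as MIC H37Rv / MIC resistant strain.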

[2] = Ratio of MIC for Mycobacterium tuberculosis H37Rv SRI 1345 to MIC for ofloxacin resistant Mycobacterium tuberculosis SRI 4000; procedure, shortened: as §1
[3] = tested on: Mycobacterium tuberculosis; experiment: Antimicrobial activity against rifampicin resistant Mycobacterium tuberculosis SRI 1367 after 7 days; conditions: SRI 1367, 168 h; procedure, shortened: as §1
[4] = tested on: Mycobacterium tuberculosis; experiment: Antimicrobial activity against ofloxacin resistant Mycobacterium tuberculosis SRI 4000 assessed as growth inhibition at MIC after 7 days; procedure, shortened: as §1
[5] = tested on: Mycobacterium tuberculosis; experiment: Antimicrobial activity against rifampicin resistant Mycobacterium tuberculosis SRI 1367 assessed as growth inhibition at MIC after 7 days; procedure, shortened: as §1
[6] = Ratio of MIC for Mycobacterium tuberculosis H37Rv SRI 1345 to MIC for isoniazid resistant Mycobacterium tuberculosis SRI 1369; procedure, shortened: as §1
[7] = tested on: Mycobacterium tuberculosis; experiment: Antimicrobial activity against ofloxacin resistant Mycobacterium tuberculosis SRI 4000 after 7 days; conditions: SRI 4000, 168 h; procedure, shortened: as §1
[8] = Ratio of MIC for Mycobacterium tuberculosis H37Rv SRI 1345 to MIC for rifampicin resistant Mycobacterium tuberculosis SRI 1367; procedure, shortened: as §1
[9] = tested on: Mycobacterium tuberculosis; experiment: Antimicrobial activity against isoniazid resistant Mycobacterium tuberculosis SRI 1369 assessed as growth inhibition at MIC after 7 days; procedure, shortened: as §1

Row | SMILES | MIC [1] [µg/mL] | Ratio [2] | MIC [3] [µg/mL] | growth inhibition (GI) [4] [%] | growth inhibition (GI) [5] [%] | Ratio [6] | MIC [7] [µg/mL] | Ratio [8] | growth inhibition (GI) [9] [%]
1 | CC(=O)c1c(C(F)(F)F)nc2cc(F)c(N3CCSCC3)cc2[n+]1[O-] | 0.75 (≈ 2 µM) | 4 | 0.38 (≈ 1.01 µM) | 62 | 75 | 1 | 0.19 (≈ 0.506 µM) | 2 | 89
2 | NNC(=O)c1ccncc1 [ISONIAZID] |  |  | 0.02 (≈ 0.146 µM) |  | 55 |  |  |  | 
3 | CC(=O)c1c(C(F)(F)F)[n+]([O-])c2cc(F)c(N3CCCCC3)cc2[n+]1[O-] | 0.25 (≈ 0.67 µM) |  | 0.25 (≈ 0.67 µM) | 84 | 68 |  | 0.25 (≈ 0.67 µM) |  | 57
4 | Cc1c(C(=O)/C=C/c2ccccc2)[n+]([O-])c2cc(Cl)ccc2[n+]1[O-] | 1 (≈ 2.93 µM) | 4 | 0.5 (≈ 1.47 µM) | 100 | 51 | 2 | 0.5 (≈ 1.47 µM) | 4 | 64
5 | O=C(c1ccco1)c1c(C(F)(F)F)[n+]([O-])c2cc(Cl)c(N3CCOCC3)cc2[n+]1[O-] | 0.5 (≈ 1.13 µM) | 8 | 0.5 (≈ 1.13 µM) | 76 | 66 | 4 | 0.25 (≈ 0.563 µM) | 4 | 78
6 | CO[C@H]1/C=C/O[C@@]2(C)Oc3c(C)c(O)c4c(O)c(c(/C=N/N5CCN(C)CC5)c(O)c4c3C2=O)NC(=O)/C(C)=C\C=C\[C@H](C)[C@H](O)[C@@H](C)[C@@H](O)[C@@H](C)[C@H](OC(C)=O)[C@@H]1C [RIFAMPIN] | 0.05 (≈ 0.0608 µM) |  |  | 53 |  |  | 0.195 (≈ 0.237 µM) |  | 72
7 | COC(=O)c1c(C(F)(F)F)[n+]([O-])c2ccc(N3CCN(c4ccc(F)cc4)CC3)cc2[n+]1[O-] | 0.19 (≈ 0.407 µM) | 8 | 0.19 (≈ 0.407 µM) | 81 | 73 | 8 | 0.19 (≈ 0.407 µM) | 8 | 51
